Data from ChEMBL document CHEMBL3875200, “Bivalent SIRT1 inhibitors” (Bioorg Med Chem Lett, 2017).
The source made the active and inactive calls. The calls are words filed in the database; no cut-off is given here.

Assays:
[1] = molecular target: T1, NAD-dependent protein deacetylase sirtuin-1 (Homo sapiens, UniProt Q96EB6); assay: Inhibition of recombinant human His6/GST-tagged SIRT1 expressed in Escherichia coli assessed as reduction in H2N-HK-[Nepsilon-acetyl-lysine]-LM-COOH deacetylation measured after 10 mins in presence of beta-NAD+ by RP-HPLC assay
T1 sequence (Q96EB6 whole entry): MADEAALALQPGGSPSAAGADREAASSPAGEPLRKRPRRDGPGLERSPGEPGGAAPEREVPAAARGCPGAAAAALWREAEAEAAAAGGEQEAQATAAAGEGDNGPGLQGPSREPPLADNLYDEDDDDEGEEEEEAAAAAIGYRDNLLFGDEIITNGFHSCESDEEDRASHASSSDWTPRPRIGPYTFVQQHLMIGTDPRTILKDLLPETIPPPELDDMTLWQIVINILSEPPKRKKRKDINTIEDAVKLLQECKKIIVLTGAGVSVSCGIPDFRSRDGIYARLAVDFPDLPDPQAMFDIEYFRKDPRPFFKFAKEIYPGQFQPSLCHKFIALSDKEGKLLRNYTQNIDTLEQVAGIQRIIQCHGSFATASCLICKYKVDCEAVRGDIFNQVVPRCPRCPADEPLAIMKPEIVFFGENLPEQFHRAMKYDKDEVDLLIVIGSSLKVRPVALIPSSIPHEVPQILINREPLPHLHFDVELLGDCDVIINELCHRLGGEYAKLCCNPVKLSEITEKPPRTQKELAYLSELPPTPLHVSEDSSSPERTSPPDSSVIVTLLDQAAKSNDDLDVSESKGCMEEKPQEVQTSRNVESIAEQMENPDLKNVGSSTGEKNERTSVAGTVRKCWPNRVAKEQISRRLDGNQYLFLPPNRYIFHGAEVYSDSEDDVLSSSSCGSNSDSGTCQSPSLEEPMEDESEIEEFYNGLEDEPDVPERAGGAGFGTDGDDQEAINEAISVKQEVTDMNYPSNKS

[2] = molecular target: T2, NAD-dependent protein deacetylase sirtuin-1 (Homo sapiens) (UniProt Q96EB6); assay: Reversible inhibition of recombinant human His6/GST-tagged SIRT1 expressed in Escherichia coli assessed as inhibition of H2N-HK-[epsilonN-acetyl-lysine]-LM-COOH deacetylation measured after 10 mins in presence of beta-NAD+ by Dixon plot analysis
T2 sequence (whole entry): T1 sequence (Q96EB6 whole entry)

[3] = Aqueous solubility of the compound; type: physicochemical; conditions: buffer
[4] = molecular target: T3, NAD-dependent protein deacetylase sirtuin-2 (Homo sapiens, UniProt Q8IXJ6); assay: Inhibition of recombinant human His6-tagged SIRT2 (2 to 389 residues) expressed in Escherichia coli assessed as inhibition of H2N-HK-[epsilonN-acetyl-lysine]-LM-COOH deacetylation measured after 12 mins in presence of beta-NAD+ by RP-HPLC analysis
T3 sequence (Q8IXJ6 whole entry): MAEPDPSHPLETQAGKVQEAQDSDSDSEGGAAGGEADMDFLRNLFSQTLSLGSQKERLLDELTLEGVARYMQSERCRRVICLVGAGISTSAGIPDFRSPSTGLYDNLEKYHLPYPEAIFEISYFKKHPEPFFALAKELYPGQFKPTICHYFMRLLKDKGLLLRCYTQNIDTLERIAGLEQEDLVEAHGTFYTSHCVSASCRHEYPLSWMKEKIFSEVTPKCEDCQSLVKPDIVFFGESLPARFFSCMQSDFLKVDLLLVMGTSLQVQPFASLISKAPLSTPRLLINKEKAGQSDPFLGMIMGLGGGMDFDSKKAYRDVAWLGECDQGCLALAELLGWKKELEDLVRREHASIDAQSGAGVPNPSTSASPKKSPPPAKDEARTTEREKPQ

[5] = molecular target: T2, NAD-dependent protein deacetylase sirtuin-1 (Homo sapiens); assay: (§1) Non-competitive inhibition of recombinant human His6/GST-tagged SIRT1 expressed in Escherichia coli assessed as deacetylation of H2N-HK-[epsilonN-acetyl-lysine]-LM-COOH at 4 to 8.5 uM measured after 10 mins in presence of varying beta-NAD+ and constant substrate concentration by Lineweaver-Burk plot analysis
Method in brief: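 β-NAD⁺ was the varied co-substrate. An uncompetitive-intercept inhibition constant (Kii) and the apparent Km for β-NAD⁺ were derived from the kinetic data.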

[6] = species on record: Homo sapiens; assay: Selectivity ratio of IC50 for recombinant human His6/GST-tagged SIRT1 expressed in Escherichia coli to IC50 for recombinant human His6-tagged SIRT2 (2 to 389 residues) expressed in Escherichia coli
[7] = molecular target: T2, NAD-dependent protein deacetylase sirtuin-1 (Homo sapiens); assay: as §1, with “Competitive” for “Non-competitive”, “constant” for “varying”, “varying” for “constant”
Method in brief: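 Inhibitor tested against varied acetyl-lysine peptide substrate H2N-HK-(Nε-acetyl-lysine)-LM-COOH. A competitive inhibition constant (Kis) and the apparent Km for this peptide were derived from the kinetic data.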

[8] = molecular target: T4, NAD-dependent protein deacetylase sirtuin-3, mitochondrial (Homo sapiens, UniProt Q9NTG7); assay: Inhibition of recombinant human His6-tagged SIRT3 (101 to 399 residues) expressed in Escherichia coli assessed as inhibition of H2N-HK-[epsilonN-acetyl-lysine]-LM-COOH deacetylation measured after 10 mins in presence of beta-NAD+ by reversed-phase C18 HPLC analysis
T4 sequence (Q9NTG7 whole entry): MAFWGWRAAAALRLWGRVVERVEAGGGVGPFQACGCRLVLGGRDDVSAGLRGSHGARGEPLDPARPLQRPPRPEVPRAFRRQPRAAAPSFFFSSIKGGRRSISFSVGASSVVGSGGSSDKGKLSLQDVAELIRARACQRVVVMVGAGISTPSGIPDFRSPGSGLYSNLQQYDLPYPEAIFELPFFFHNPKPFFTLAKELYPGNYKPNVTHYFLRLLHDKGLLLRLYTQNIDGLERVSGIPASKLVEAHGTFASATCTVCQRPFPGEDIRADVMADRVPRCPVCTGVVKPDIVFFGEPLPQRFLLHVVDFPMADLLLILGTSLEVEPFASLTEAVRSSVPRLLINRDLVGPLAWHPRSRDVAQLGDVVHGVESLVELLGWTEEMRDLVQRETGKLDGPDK

[9] = species on record: Homo sapiens; assay: Selectivity ratio of IC50 for recombinant human His6/GST-tagged SIRT1 expressed in Escherichia coli to IC50 for recombinant human His6-tagged SIRT3 (101 to 399 residues) expressed in Escherichia coli

IC50 [1] [µM]	Compound	also measured
133	CC(=O)NCCCC[C@H](NC(=O)[C@H](CCCCNC(=O)CCCCCSc1nc2ccccc2o1)NC(=O)[C@H](CCCCNC(C)=O)NC(C)=O)C(N)=O	
> 200	CC(=O)NCCCC[C@H](NC(=O)[C@H](CCCCNC(=O)CNC(=O)CI)NC(=O)[C@H](CCCCNC(C)=O)NC(C)=O)C(N)=O	inhibition [2]: Active
5.3	CC(=O)NCCCC[C@H](NC(=O)[C@H](CCCCNC(=O)CCCCCCCSc1nc2ccccc2s1)NC(=O)[C@H](CCCCNC(C)=O)NC(C)=O)C(N)=O	solubility [3]: Insoluble
18	CC(=O)NCCCC[C@H](NC(=O)[C@H](CCCCNC(=O)CSc1ncc(-c2ccccc2)s1)NC(=O)[C@H](CCCCNC(C)=O)NC(C)=O)C(N)=O	
14.6	CC(=O)NCCCC[C@H](NC(=O)[C@H](CCCCNC(=O)CCCCCSc1cccc2ccccc12)NC(=O)[C@H](CCCCNC(C)=O)NC(C)=O)C(N)=O	
116	CC(=O)NCCCC[C@H](NC(=O)[C@H](CCCCNC(=O)CNC(=O)CNC(=O)CSc1nc2ccccc2s1)NC(=O)[C@H](CCCCNC(C)=O)NC(C)=O)C(N)=O	
> 900	CC(=O)NCCCC[C@H](NC(=O)[C@H](CCCCNC(=O)CCCCCSc1nc2c(N)ncnc2[nH]1)NC(=O)[C@H](CCCCNC(C)=O)NC(C)=O)C(N)=O	
77.5	CC(=O)NCCCC[C@H](NC(=O)[C@H](CCCCNC(=O)CSc1nc2ccccc2s1)NC(=O)[C@H](CCCCNC(C)=O)NC(C)=O)C(N)=O	
39.3	CC(=O)NCCCC[C@H](NC(=O)[C@H](CCCCNC(=O)CI)NC(=O)[C@H](CCCCNC(C)=O)NC(C)=O)C(N)=O	inhibition [2]: Active; IC50 [4]: 22.2 µM
12.4	CC(=O)NCCCC[C@H](NC(=O)[C@H](CCCCNC(=O)CCCCCSc1nc2ccccc2s1)NC(=O)[C@H](CCCCNC(C)=O)NC(C)=O)C(N)=O	inhibition [5]: Active; Ratio IC50 [6]: > 16; inhibition [7]: Active; IC50 [8]: > 1000 µM; IC50 [4]: > 200 µM; Ratio IC50 [9]: > 81
30	CC(=O)NCCCC[C@H](NC(=O)[C@H](CCCCNC(=O)CCCCCCSc1nc2ccccc2s1)NC(=O)[C@H](CCCCNC(C)=O)NC(C)=O)C(N)=O	
57.7	CC(=O)NCCCC[C@H](NC(=O)[C@H](CCCCNC(=O)CCCCCSCc1ccccc1)NC(=O)[C@H](CCCCNC(C)=O)NC(C)=O)C(N)=O	
15.4	CC(=O)NCCCC[C@H](NC(=O)[C@H](CCCCNC(=O)CCCCCSc1ncc(-c2ccccc2)s1)NC(=O)[C@H](CCCCNC(C)=O)NC(C)=O)C(N)=O	
171	CC(=O)NCCCC[C@H](NC(=O)[C@H](CCCCNC(=O)CSCc1ccccc1)NC(=O)[C@H](CCCCNC(C)=O)NC(C)=O)C(N)=O	
27	CC(=O)NCCCC[C@H](NC(=O)[C@H](CCCCNC(=O)CCCSc1nc2ccccc2s1)NC(=O)[C@H](CCCCNC(C)=O)NC(C)=O)C(N)=O	
14.6	CC(=O)NCCCC[C@H](NC(=O)[C@H](CCCCNC(=O)CCCCCSc1ccc2ccccc2c1)NC(=O)[C@H](CCCCNC(C)=O)NC(C)=O)C(N)=O	
150	CC(=O)NCCCC[C@H](NC(=O)[C@H](CCCCNC(=O)CSc1nnc(/C=C/c2ccccc2)[nH]1)NC(=O)[C@H](CCCCNC(C)=O)NC(C)=O)C(N)=O	
45.8	CC(=O)NCCCC[C@H](NC(=O)[C@H](CCCCNC(=O)CCCCCCCSc1nc2c(N)ncnc2[nH]1)NC(=O)[C@H](CCCCNC(C)=O)NC(C)=O)C(N)=O	
187	CC(=O)NCCCC[C@H](NC(=O)[C@H](CCCCNC(=O)CCCCCSc1nc2ccccc2[nH]1)NC(=O)[C@H](CCCCNC(C)=O)NC(C)=O)C(N)=O	
